Test results taken from ChEMBL document CHEMBL4385668, “Synthesis and in vitro anticancer activity of new gemcitabine-nucleoside analogue dimers containing methyltriazole or ester-methyltriazole linker” (Bioorg Med Chem Lett, 2019).

Tests used:
[1] = Drug level in human HeLa cells treated with 1-(3'-Deoxythymidin-3'-yl)-4-[methyloxycarbonyl-(2'-deoxy-2',2'-difluorocytidin-4N-yl)]-1H-1,2,3-triazole assessed as compound release incubated for 12 hrs by HPLC/MS method; format: ADME, cell-based
Method in brief: (§1)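 HeLa cells were incubated with the dimer at 37 °C for 12 h. Cell lysate was analysed by HPLC/MS for released gemcitabine, the deamination product dFdU and the thymidine-triazole fragment. A separately synthesized sample of the thymidine-triazole fragment was used as the reference.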

A549 = assay: Cytotoxicity in human A549 cells assessed as reduction in cell viability incubated for 72 hrs by SRB assay; format: functional, cell-based; settings: A549, 72 h
Method in brief: (§2)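 SRB assay of cell viability in human cancer lines (HeLa, KB, A549, U87, HepG2) and normal dermal fibroblasts (HDF). IC50 values are […] of three independent experiments.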

HepG2 = assay: Cytotoxicity in human HepG2 cells assessed as reduction in cell viability incubated for 72 hrs by SRB assay; format: functional, cell-based; settings: HepG2, 72 h; method in brief: as §2
[2] = Selectivity index, ratio of IC50 for cytotoxicity in human NHDF cells to IC50 for cytotoxicity in human A549 cells
Method in brief: (§3)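 Selectivity index is the IC50 in normal HDF fibroblasts divided by the IC50 in the given cancer line.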

[3] = Selectivity index, ratio of IC50 for cytotoxicity in human NHDF cells to IC50 for cytotoxicity in human HepG2 cells; method in brief: as §3
[4] = Selectivity index, ratio of IC50 for cytotoxicity in human NHDF cells to IC50 for cytotoxicity in human HeLa cells; method in brief: as §3
U-87 MG = assay: Cytotoxicity in human U87 cells assessed as reduction in cell viability incubated for 72 hrs by SRB assay; format: functional, cell-based, U-87MG ATCC; method in brief: as §2
KB = assay: Cytotoxicity in human KB cells assessed as reduction in cell viability incubated for 72 hrs by SRB assay; format: functional, cell-based; method in brief: as §2
[5] = Selectivity index, ratio of IC50 for cytotoxicity in human NHDF cells to IC50 for cytotoxicity in human U87 cells; method in brief: as §3
[6] = Selectivity index, ratio of IC50 for cytotoxicity in human NHDF cells to IC50 for cytotoxicity in human KB cells; method in brief: as §3
HeLa = assay: Cytotoxicity in human HeLa cells assessed as reduction in cell viability incubated for 72 hrs by SRB assay; format: functional, cell-based; method in brief: as §2
NHDF = assay: Cytotoxicity in human NHDF cells assessed as reduction in cell viability incubated for 72 hrs by SRB assay; format: cell-based; method in brief: as §2
[7] = Drug metabolism in human HeLa cells assessed as 2',2'-difluoro-2'-deoxyuridine release incubated for 12 hrs by HPLC/MS method; format: ADME, cell-based; method in brief: as §1
[8] = Drug metabolism in human HeLa cells assessed as gemcitabine release incubated for 12 hrs by HPLC/MS method; format: ADME, cell-based; method in brief: as §1

| Compound | Drug uptake [1] | IC50 (A549) [µM] | IC50 (HepG2) [µM] | Ratio IC50 [2] | Ratio IC50 [3] | Ratio IC50 [4] | IC50 (U-87 MG) [µM] | IC50 (KB) [µM] | Ratio IC50 [5] | Ratio IC50 [6] | IC50 (HeLa) [µM] | IC50 (NHDF) [µM] | Drug metabolism [7] | Drug metabolism [8] |
| --- | --- | --- | --- | --- | --- | --- | --- | --- | --- | --- | --- | --- | --- | --- |
| Cc1cn([C@H]2C[C@H](n3cc(CO)nn3)[C@@H](CO)O2)c(=O)[nH]c1=O | Active |  |  |  |  |  |  |  |  |  |  |  |  |  |
| CC(C)(C)OC(=O)O[C@H]1C[C@H](n2cc(F)c(=O)[nH]c2=O)O[C@@H]1Cn1cc(CNc2ccn([C@@H]3O[C@H](CO)[C@@H](O)C3(F)F)c(=O)n2)nn1 |  | 5.86 | 5.71 | 2.35 | 2.41 | 2.94 | 4.73 | 4.62 | 2.91 | 2.97 | 4.68 | 13.7 |  |  |
| O=c1[nH]c(=O)n([C@H]2C[C@H](O)[C@@H](Cn3cc(CNc4ccn([C@@H]5O[C@H](CO)[C@@H](O)C5(F)F)c(=O)n4)nn3)O2)cc1F |  | 79.3 | 78.9 |  |  |  | 80.3 | 81.5 |  |  | 78.9 | 106 |  |  |
| Nc1ccn([C@@H]2O[C@H](Cn3cc(COC(=O)Nc4ccn([C@@H]5O[C@H](CO)[C@@H](O)C5(F)F)c(=O)n4)nn3)[C@@H](O)C2(F)F)c(=O)n1 |  | 11.4 | 10.8 |  |  |  | 12.6 | 11.3 |  |  | 12.4 | 15.8 |  |  |
| O=C(Nc1ccn([C@@H]2O[C@H](CO)[C@@H](O)C2(F)F)c(=O)n1)OCc1cn(C[C@H]2O[C@@H](n3ccc(NC(=O)OCc4ccccc4)nc3=O)C(F)(F)[C@@H]2O)nn1 |  | 2.11 | 2.21 | 3.85 | 3.67 | 4.1 | 2.14 | 2.01 | 3.79 | 4.04 | 1.98 | 8.12 |  |  |
| Cc1cn([C@H]2C[C@H](O)[C@@H](Cn3cc(CNc4ccn([C@@H]5O[C@H](CO)[C@@H](O)C5(F)F)c(=O)n4)nn3)O2)c(=O)[nH]c1=O |  | 126 | 130 |  |  |  | 128 | 131 |  |  | 129 | 152 |  |  |
| Cc1cn([C@H]2C[C@H](O)[C@@H](Cn3cc(COC(=O)Nc4ccn([C@@H]5O[C@H](CO)[C@@H](O)C5(F)F)c(=O)n4)nn3)O2)c(=O)[nH]c1=O |  | 13.4 | 14.6 |  |  |  | 13.5 | 13.1 |  |  | 13.5 | 16.9 |  |  |
| Cc1cn([C@H]2C[C@H](OC(=O)OC(C)(C)C)[C@@H](Cn3cc(CNc4ccn([C@@H]5O[C@H](CO)[C@@H](O)C5(F)F)c(=O)n4)nn3)O2)c(=O)[nH]c1=O |  | 6.07 | 6.34 |  |  |  | 6.97 | 7.07 |  |  | 6.3 | 14.2 |  |  |
| Cc1cn([C@H]2C[C@H](OC(=O)OC(C)(C)C)[C@@H](Cn3cc(COC(=O)Nc4ccn([C@@H]5O[C@H](CO)[C@@H](O)C5(F)F)c(=O)n4)nn3)O2)c(=O)[nH]c1=O |  | 8.5 | 11.1 |  |  |  | 9.68 | 10.7 |  |  | 9.65 | 15 |  |  |
| O=C(Nc1ccn([C@@H]2O[C@H](Cn3cc(CNc4ccn([C@@H]5O[C@H](CO)[C@@H](O)C5(F)F)c(=O)n4)nn3)[C@@H](O)C2(F)F)c(=O)n1)OCc1ccccc1 |  | 4.31 | 4.64 | 2.34 | 2.18 | 2.39 | 4.45 | 4.14 | 2.27 | 2.44 | 4.23 | 10.1 |  |  |
| O=C(Nc1ccn([C@@H]2O[C@H](Cn3cc(CNc4ccn([C@@H]5O[C@H](CO)[C@@H](O)C5(F)F)c(=O)n4)nn3)[C@@H](OC(=O)c3ccccc3)C2(F)F)c(=O)n1)c1ccccc1 |  | 6.01 | 5.82 |  |  |  | 5.5 | 5.34 |  |  | 5.41 | 14.2 |  |  |
| CC(C)(C)OC(=O)O[C@@H]1[C@@H](Cn2cc(CNc3ccn([C@@H]4O[C@H](CO)[C@@H](O)C4(F)F)c(=O)n3)nn2)O[C@@H](n2ccc(NC(=O)OCc3ccccc3)nc2=O)C1(F)F |  | 3.24 | 3.93 | 2.51 | 2.07 | 2.6 | 3.81 | 3.09 | 2.13 | 2.63 | 3.12 | 8.12 |  |  |
| CC(C)(C)OC(=O)O[C@@H]1[C@@H](Cn2cc(COC(=O)Nc3ccn([C@@H]4O[C@H](CO)[C@@H](O)C4(F)F)c(=O)n3)nn2)O[C@@H](n2ccc(NC(=O)OCc3ccccc3)nc2=O)C1(F)F |  | 0.83 | 1.01 | 5.65 | 4.64 | 4.83 | 1.09 | 0.95 | 4.3 | 4.94 | 0.97 | 4.69 |  |  |
| O=C(Nc1ccn([C@@H]2O[C@H](CO)[C@@H](O)C2(F)F)c(=O)n1)OCc1cn(C[C@H]2O[C@@H](n3cc(F)c(=O)[nH]c3=O)C[C@@H]2O)nn1 |  | 8.01 | 7.66 |  |  |  | 7.56 | 6.52 |  |  | 6.7 | 10.2 |  |  |
| CC(C)(C)OC(=O)O[C@@H]1[C@@H](Cn2cc(COC(=O)Nc3ccn([C@@H]4O[C@H](CO)[C@@H](O)C4(F)F)c(=O)n3)nn2)O[C@@H](n2ccc(N)nc2=O)C1(F)F |  | 2.17 | 2.34 | 4.06 | 3.77 | 4.38 | 2.21 | 2.12 | 3.99 | 4.16 | 2.01 | 8.81 |  |  |
| Nc1ccn([C@@H]2O[C@H](Cn3cc(CNc4ccn([C@@H]5O[C@H](CO)[C@@H](O)C5(F)F)c(=O)n4)nn3)[C@@H](O)C2(F)F)c(=O)n1 |  | 16.1 | 15.1 |  |  |  | 16.5 | 15.9 |  |  | 16.2 | 29.3 |  |  |
| Cc1cn([C@H]2C[C@H](n3cc(CNc4ccn([C@@H]5O[C@H](CO)[C@@H](O)C5(F)F)c(=O)n4)nn3)[C@@H](CO)O2)c(=O)[nH]c1=O |  | 10.6 | 12.2 |  |  |  | 10.8 | 12.2 |  |  | 10.9 | 17.8 | Metabolite_Notdetected | Metabolite_Detected |
| O=C(Nc1ccn([C@@H]2O[C@H](CO)[C@@H](O)C2(F)F)c(=O)n1)OCc1cn(C[C@H]2O[C@@H](n3ccc(NC(=O)c4ccccc4)nc3=O)C(F)(F)[C@@H]2OC(=O)c2ccccc2)nn1 |  | 3.32 | 3.51 | 2.75 | 2.6 | 2.83 | 3.41 | 3.13 | 2.67 | 2.91 | 3.22 | 9.12 |  |  |
| CC(C)(C)OC(=O)O[C@@H]1[C@@H](Cn2cc(CNc3ccn([C@@H]4O[C@H](CO)[C@@H](O)C4(F)F)c(=O)n3)nn2)O[C@@H](n2ccc(N)nc2=O)C1(F)F |  | 4.23 | 5.19 | 2.58 | 2.1 | 2.65 | 4.54 | 4.09 | 2.4 | 2.67 | 4.11 | 10.9 |  |  |
| Nc1ccn([C@@H]2O[C@H](CO)[C@@H](O)[C@@H]2O)c(=O)n1 [CYTARABINE] |  | 3.47 |  | 1.44 | 1.75 | 1.41 | 2.88 |  | 1.73 | 1.23 |  | 4.99 |  |  |
| O=c1[nH]c(=O)n([C@H]2C[C@H](O)[C@@H](CO)O2)cc1F [FLOXURIDINE] |  | 5.91 |  | 2.21 | 1.47 | 2.01 | 6.14 |  | 2.13 | 1.5 |  | 13.1 |  |  |
| Nc1ccn([C@@H]2O[C@H](CO)[C@@H](O)C2(F)F)c(=O)n1 [GEMCITABINE] | Active | 5.05 | 4.9 | 3.85 | 3.97 | 2.07 | 5.21 | 8.21 | 3.73 | 2.37 | 9.42 | 19.4 |  |  |
| Cc1cn([C@H]2C[C@H](N=[N+]=[N-])[C@@H](CO)O2)c(=O)[nH]c1=O [ZIDOVUDINE] |  | 11.9 | 13 | 1.22 | 1.11 | 1.34 | 11.9 | 9.77 | 1.21 | 1.48 | 10.8 | 14.4 |  |  |
